Hits are enriched below; roughly 3.5% of the tested compounds scored in any of these assays.
RGS4 block: RGS4 inhibitors, primary screen, cell-based, HEK293 M3R inducible RGS4, calcium flux | Regulator of G-protein signaling 4 (Homo sapiens), P49798 | Fluo-4 calcium flux; active compounds read high; triggered by carbachol at its EC20 | B-score at 10 µM | hit rate 0.45% among 310,000 | AID 463165, 2010;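 active = B-score, a plate-corrected calcium signal, over three deviations above library mean, with baseline fluorescence within five deviations of library mean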;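 also: RGS4 expression induced by doxycycline in cells with stable M3 receptor; B-score is computed from the integrated fluorescence ratio over baseline after carbachol; higher B-score means a larger calcium signal and so more RGS4 inhibition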
Target sequence (P49798 whole entry, looked up): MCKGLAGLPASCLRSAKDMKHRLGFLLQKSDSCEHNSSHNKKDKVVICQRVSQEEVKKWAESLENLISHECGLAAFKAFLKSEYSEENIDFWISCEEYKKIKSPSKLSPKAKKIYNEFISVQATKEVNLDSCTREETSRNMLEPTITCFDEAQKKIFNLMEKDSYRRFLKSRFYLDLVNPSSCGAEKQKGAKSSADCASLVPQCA
MrgX1 agonist: agonists of human MrgX1 receptor, primary screen, HEK293 cells, Fluo-4 calcium flux | Mas-related G-protein coupled receptor member X1 (Homo sapiens), Q96LB2 | Fluo-4 calcium fluorescence, agonist mode; active compounds read high | B-score at 10 µM | hit rate 0.44% among 310,000 | AID 588627, 2011;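 active = calcium response B-score plate-corrected fluorescence ratio at least 3 library SD, with starting fluorescence B-score inside 5 SD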
Target sequence (Q96LB2 whole entry, looked up): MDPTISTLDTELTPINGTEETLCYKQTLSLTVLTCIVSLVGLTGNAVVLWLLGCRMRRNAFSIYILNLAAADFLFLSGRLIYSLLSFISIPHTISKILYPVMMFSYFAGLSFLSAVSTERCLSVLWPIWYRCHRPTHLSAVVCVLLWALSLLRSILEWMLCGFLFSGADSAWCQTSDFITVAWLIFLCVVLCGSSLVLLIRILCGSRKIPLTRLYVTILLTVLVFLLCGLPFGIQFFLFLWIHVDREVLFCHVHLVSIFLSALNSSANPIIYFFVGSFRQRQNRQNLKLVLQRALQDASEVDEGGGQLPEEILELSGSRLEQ
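times = overnight plating, then 30 min 37 °C plus 30 min room-temperature dye loading | assay system = stable human MrgX1 HEK293 cell line | input = fifteen thousand cells per well | signal = kinetic calcium dye fluorescence, Fluo-4 NW | dosing = compound delivered in addition one of three | read-out = B-scored fluorescence response ratio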
MrgX1 PAM: positive allosteric modulators of MrgX1, primary screen, HEK293 cells, Fluo-4 calcium flux; Mas-related G-protein coupled receptor member X1 (Homo sapiens), Q96LB2; FDSS; active compounds read high; B-score at 10 µM; hit rate 0.63% among 310,000; AID 588675, 2011;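 active = plate-corrected calcium response at least 3 library SD above typical, normal starting fluorescence, not activating the receptor alone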;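 also: compound read alongside a low EC10 to EC30 dose of BAM8-22 agonist; peak minus trough fluorescence over baseline measured at the second addition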
RGS4 pot: RGS4 potentiators or activators, primary screen, cell-based, HEK293 M3R inducible RGS4, calcium flux; carbachol calcium flux Fluo4; active compounds read low; B-score at 10 µM; hit rate 0.92% among 310,000; AID 463111, 2010;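 active = B-score of the integrated calcium signal more than 4 SD below the library mean, with starting fluorescence not abnormally high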;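 also: negative B-score means reduced calcium response which marks RGS4 activation or potentiation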
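Assay system: Inducible-RGS4 HEK293 cells carrying M3 receptor | Schedule: Compound preincubation 20 min at room temperature before agonist | Signal: Kinetic calcium fluorescence imaging with Fluo4-AM dye, 2 µM | Read-out basis: B score from integrated fluorescence ratio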
MrgX1 antag: antagonists of human MrgX1 receptor, primary screen, HEK293 cells, Fluo-4 calcium flux; BAM8-22 antagonism; active compounds read low; AID 588676, 2011; hit rate 1.3% among 310,000; B-score at 10 µM; Mas-related G-protein coupled receptor member X1 (Homo sapiens), Q96LB2;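 active = calcium-response B-score plate-corrected more than 3 library SD below zero, starting fluorescence within 5 deviations, no agonist response on first addition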;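 also: peak minus trough fluorescence over baseline after final BAM8-22 challenge near maximal dose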
MrgX1 ag confirm: MrgX1 receptor agonists, duplicate retest, confirmation, HEK293 cells, Fluo-4 calcium flux; AID 602412, 2012; hit rate 78% among 600; Fluo-4 calcium fluorescence, FDSS; activation, % at 10 µM; shares compounds with MrgX1 agonist;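 active = calcium signal rise, corrected for plate position, at least 3 library SD high, with starting brightness within 5 such deviations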; also: reference of the scale not given here
HEK293 Ca flux: nonspecific calcium signal in parental HEK293, confirmation, counter-screen for MrgX1 antagonist project, parental HEK293 cells, Fluo-4 calcium flux. shares compounds with MrgX1 antag. Fluo-4 calcium fluorescence, FDSS. fluorescence ratio F(max-min)/F0 at 10 µM. hit rate 2% among 4,000. AID 624111, 2012;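 active = duplicate-averaged calcium fluorescence ratio at least three times the standard deviation of buffer wells, a nonspecific response in parental cells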
HEK293 Ca counter: calcium response in parental HEK293 cells, primary screen, counter-screen for MrgX1 allosteric activator project, cell-based, Fluo-4 calcium flux, duplicate. AID 624114, 2012. shares compounds with MrgX1 antag. Fluo-4 fluorescence ratio; active compounds read high. hit rate 0.4% among 4,000. fluorescence ratio F(max-min)/F0 at 10 µM;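 active = calcium fluorescence ratio, averaged over duplicates, at least 3 SD of the buffer-well ratio, meaning a nonspecific response in receptor-free cells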;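 also: untransfected parental HEK293 lacking MrgX1 used as counterscreen for MrgX1 allosteric activators; fluorescence change taken during the second addition on a kinetic imager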
HEK293 Ca cntr2: calcium response in parental HEK293 cells, primary screen, counter-screen for MrgX1 agonist project, cell-based, Fluo-4 calcium flux, duplicate, agonist mode; shares compounds with MrgX1 antag; Fluo-4 calcium fluorescence (FDSS); active compounds read high; fluorescence ratio F(max-min)/F0 at 10 µM; hit rate 8.7% among 4,000; AID 624115, 2012;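 active = calcium fluorescence ratio at least three times the spread of buffer wells, meaning a non-specific response in parental cells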
Of the large screens only hits and unclear results are named; the others gave an inactive call (follow-up assays come after a bar, where shown).

COc1ccccc1N=C1NC(=O)/C(=C/c2ccc(N(C)C)cc2)S1	MrgX1 agonist 65.4 | MrgX1 ag confirm inactive | HEK293 Ca flux 0.217 | HEK293 Ca counter inactive | HEK293 Ca cntr2 128
O=C(O)CCc1ccc(-c2ccc(Cl)cc2)n1Cc1ccco1	MrgX1 agonist 37.9 | MrgX1 ag confirm 158.7% | HEK293 Ca flux inactive | HEK293 Ca counter inactive | HEK293 Ca cntr2 inactive
CC(C)c1ccc(N(CCc2ccccn2)C(=O)C(C)(C)C)cc1	none
O=C(CSc1nnc(CNC(=O)c2ccccc2F)o1)NC1CCCC1	none
Cc1c(NC(=O)Cc2noc3ccccc23)cccc1[N+](=O)[O-]	none
Cc1ccccc1C(=O)NNC(=S)NC(=O)COc1ccccc1	MrgX1 agonist 120 | MrgX1 ag confirm 640% | HEK293 Ca flux inactive | HEK293 Ca counter inactive | HEK293 Ca cntr2 125
O=C(/C=C/c1ccccc1)N1CCC(N2CCC(C(=O)N3CCOCC3)CC2)CC1	none
Fc1ccc(-c2cc(C(F)(F)C(F)F)[nH]n2)cc1	MrgX1 agonist 41 | MrgX1 ag confirm 212% | HEK293 Ca flux inactive | HEK293 Ca counter inactive | HEK293 Ca cntr2 48
COc1ccc(C)cc1N(CC(=O)N1CCCCCC1)S(=O)(=O)c1ccc(C)cc1	MrgX1 agonist 37 | MrgX1 ag confirm 198% | HEK293 Ca flux inactive | HEK293 Ca counter inactive | HEK293 Ca cntr2 inactive
CCC1c2ccc(C)n2CCN1C(=O)Nc1ccccc1C(=O)OC (configuration not stated)	MrgX1 agonist 29 | MrgX1 ag confirm inactive | HEK293 Ca flux inactive | HEK293 Ca counter inactive | HEK293 Ca cntr2 inactive
O=C1Cc2ccccc2Sc2c(OCCN3CCCCC3)cccc21	MrgX1 agonist 27 | MrgX1 ag confirm 203% | HEK293 Ca flux inactive | HEK293 Ca counter inactive | HEK293 Ca cntr2 inactive
CCC1c2ccc(C)n2CCN1C(=O)Nc1cc(Cl)ccc1OC (configuration not stated)	MrgX1 agonist 33 | MrgX1 ag confirm inactive | HEK293 Ca flux inactive | HEK293 Ca counter inactive | HEK293 Ca cntr2 inactive
CC(=O)Nc1sc(NC(=O)c2ccco2)nc1-c1cccs1	none
CCOC(=O)N1CCN(C(=O)c2c[nH]c3ccc(S(=O)(=O)N(C)c4cccc(C)c4)cc3c2=O)CC1	MrgX1 agonist 34 | MrgX1 ag confirm 191% | HEK293 Ca flux inactive | HEK293 Ca counter inactive | HEK293 Ca cntr2 50
Cc1ccc(CCN2C(Nc3ccccc3)=NC[C@@H]2C)cc1	none (no result: RGS4 block, RGS4 pot)
CCOc1ccccc1NC(=O)COC(=O)C1CC(=O)N(c2c(C)cccc2C)C1 (configuration not stated)	MrgX1 agonist 28 | MrgX1 ag confirm inactive | HEK293 Ca flux inactive | HEK293 Ca counter inactive | HEK293 Ca cntr2 inactive
COc1ccc(N/C=C2\CCOC2=O)cc1	none
O=c1c2ccccc2nc(SCc2cccc(F)c2)n1C1CCCC1	MrgX1 agonist 29 | MrgX1 ag confirm 196% | HEK293 Ca flux inactive | HEK293 Ca counter 53 | HEK293 Ca cntr2 inactive
CC(C)(C)NS(=O)(=O)c1ccc(/C=C/C(=O)O)cc1	none
CC(C)n1cc(C(=O)N2CCCC(N3CCN(c4cccc(Cl)c4)CC3)C2)cn1 (configuration not stated)	none
CCOc1ccc(CCNC(=O)CCC(=O)N2CCOc3ccccc32)cc1OCC	none
CC(=O)NCCNC(=O)C1CCC(CNc2nc(=S)[nH]c3ccccc23)CC1 (configuration not stated)	none
COc1cc([C@@H]2CC=C(C(=O)O)[C@H](c3ccc(Cl)cc3)N2S(=O)(=O)c2ccc(C)cc2)cc(OC)c1OC	none (no result: RGS4 block, RGS4 pot)
N#Cc1ccc(-c2ccccc2)nc1SCCN1CCOCC1	MrgX1 agonist 27.7 | MrgX1 ag confirm 171.2% | HEK293 Ca flux inactive | HEK293 Ca counter inactive | HEK293 Ca cntr2 inactive
CSc1ccc(CN(C)C(=O)C(c2ccccc2)c2ccccc2)cc1	none
CN(c1ccccc1)S(=O)(=O)c1ccc(NC(=O)c2ccccc2)cc1	none
Clc1ccc(-c2cc(CN3CCOCC3)no2)cc1	none
O=C(CC1CCCCC1)c1c(O)c2ccccc2oc1=O	MrgX1 agonist 87 | MrgX1 ag confirm 428% | HEK293 Ca flux inactive | HEK293 Ca counter inactive | HEK293 Ca cntr2 92
CCCc1ncc(CN2CCCC(C(=O)Nc3ccc(-c4cccc(OC)c4)cc3)C2)cn1 (configuration not stated)	none
CCOC(=O)Nc1ccc2c(c1)N(C(=O)N(CC)CC)c1ccccc1CC2	MrgX1 agonist 38 | MrgX1 ag confirm 161% | HEK293 Ca flux inactive | HEK293 Ca counter inactive | HEK293 Ca cntr2 47
COc1ccc(S(=O)(=O)CC(=O)c2cc3cc(Br)ccc3oc2=O)cc1	MrgX1 agonist 70 | MrgX1 ag confirm 326% | HEK293 Ca flux inactive | HEK293 Ca counter inactive | HEK293 Ca cntr2 61
NNC(=O)c1[nH]c2ccc([N+](=O)[O-])cc2c1-c1ccccc1	none
O=C(Nc1ccc(SC(F)F)cc1)c1ccc(F)cc1	none
O=C(CSc1ncnc2ccccc12)c1cccs1	MrgX1 agonist 29 | MrgX1 ag confirm inactive | HEK293 Ca flux inactive | HEK293 Ca counter inactive | HEK293 Ca cntr2 inactive
Cc1ccc(-c2n[nH]c(=O)c3ccccc23)cc1S(=O)(=O)NCC1CCCO1 (configuration not stated)	MrgX1 agonist 40 | MrgX1 ag confirm 174% | HEK293 Ca flux inactive | HEK293 Ca counter inactive | HEK293 Ca cntr2 inactive
COc1ccnc(CSC(N)=Nc2ccccc2C(F)(F)F)c1	MrgX1 agonist 33 | MrgX1 ag confirm 102% | HEK293 Ca flux inactive | HEK293 Ca counter inactive | HEK293 Ca cntr2 inactive
Cc1ccc(C(=O)NNC(=S)NC(=O)COc2ccccc2)cc1	MrgX1 agonist 109 | MrgX1 ag confirm 618% | HEK293 Ca flux inactive | HEK293 Ca counter inactive | HEK293 Ca cntr2 116
CN(C(=O)COC(=O)C1=COCCO1)c1c(N)n(Cc2ccccc2)c(=O)[nH]c1=O	none

Source: PubChem BioAssay
